Values after ≈ are worked out from the molar mass of the structure shown. Active and inactive are the calls of the source. No cut-off for these calls is given here.
How the values were obtained:
Pseudomonas aeruginosa = experiment: Antibacterial activity against Pseudomonas aeruginosa up to 100 ug/mL after 24 hrs by broth microdilution method; format: functional, organism-based
Method in brief: (§1)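 Broth microdilution with 2-fold serial dilutions in LB broth, compounds from DMSO stocks (DMSO below 5% final), inoculum about 5 × 10^5 CFU/mL. Incubated 24 h at 35 °C in ambient air. MIC is the lowest concentration with no visible growth. Experiments repeated three times.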

Enterococcus faecalis [1] = experiment: Antibacterial activity against vancomycin-resistant Enterococcus faecalis CKU-17 expressing VanB after 24 hrs by broth microdilution method; format: functional; settings: CKU-17, 24 h
Method in brief: (§2)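 2-fold serial dilutions of test agent in LB broth, DMSO under 5% final. Inoculum about 5 × 10^5 CFU/mL, confirmed by LB agar plating. Incubated 24 h at 35 °C in ambient air. MIC is the lowest concentration with no visible growth. Three repeats; oxacillin, vancomycin and chloramphenicol as positive controls.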

HepG2 = experiment: Cytotoxicity against human HepG2 cells after 48 hrs by MTT assay; format: functional; settings: HepG2, 48 h, read-out: CD50 (the source's name)
Method in brief: (§3)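 Cells seeded at 5 × 10^3 per well, grown 24 h, then given 2-fold dilutions of sample for 48 h. Medium replaced with serum-free medium, MTT added (5 mg/mL stock) for 2 h at 37 °C, formazan dissolved in DMSO, OD read at 550 nm. CD50 is the concentration giving 50% reduction in net cell increase. Quadruplicate, repeated at least twice.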

Staphylococcus aureus [2] = experiment: Antibacterial activity against methicillin-resistant Staphylococcus aureus 8-8S after 48 hrs by broth microdilution method; format: functional
Enterococcus faecalis [3] = experiment: Antibacterial activity against Enterococcus faecalis after 24 hrs by broth microdilution method; format: functional; method in brief: as §2
Enterococcus faecalis [4] = experiment: Antibacterial activity against Enterococcus faecalis after 48 hrs by broth microdilution method; format: functional
Staphylococcus aureus [5] = experiment: Antibacterial activity against Staphylococcus aureus after 48 hrs by broth microdilution method; format: functional
Enterococcus faecalis [6] = experiment: Antibacterial activity against vancomycin-resistant Enterococcus faecalis CKU-17 expressing VanB after 48 hrs by broth microdilution method; format: functional
HeLa = experiment: Cytotoxicity against human HeLa cells after 48 hrs by MTT assay; format: functional; settings: read-out: CD50 (the source's name); method in brief: as §3
Escherichia coli = experiment: Antibacterial activity against Escherichia coli up to 100 ug/mL after 24 hrs by broth microdilution method; format: functional, organism-based; method in brief: as §1
OVCAR-3 = experiment: Cytotoxicity against human OVCAR-3 cells after 48 hrs by MTT assay; format: functional; settings: OVCAR-3, 48 h, read-out: CD50 (the source's name); method in brief: as §3
Enterococcus faecium [7] = experiment: Antibacterial activity against vancomycin-resistant Enterococcus faecium F935 expressing VanA after 24 hrs by broth microdilution method; format: functional; settings: F935, 24 h; method in brief: as §2
Staphylococcus aureus [8] = experiment: Antibacterial activity against Staphylococcus aureus after 24 hrs by broth microdilution method; format: functional
Method in brief: (§4)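 2-fold serial dilutions of test agent in […], DMSO under 5% final. Inoculum about 5 × 10^5 CFU/mL, confirmed by LB agar plating. Incubated 24 h at 35 °C in ambient air. MIC is the lowest concentration with no visible growth. Three repeats; oxacillin, vancomycin and chloramphenicol as positive controls.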

Enterococcus faecium [9] = experiment: Antibacterial activity against vancomycin-resistant Enterococcus faecium F935 expressing VanA after 48 hrs by broth microdilution method; format: functional
Staphylococcus aureus [10] = experiment: Antibacterial activity against methicillin-resistant Staphylococcus aureus 8-8S after 24 hrs by broth microdilution method; format: functional; method in brief: as §4
Staphylococcus aureus [11] = experiment: Ratio of MBC to MIC for Staphylococcus aureus; format: functional
Enterococcus faecalis [12] = experiment: Ratio of MBC to MIC for Enterococcus faecalis; format: functional
Enterococcus faecium [13] = experiment: Ratio of MBC to MIC for vancomycin-resistant Enterococcus faecium F935 expressing VanA; format: functional

SMILES	Activity (Pseudomonas aeruginosa)	MIC (Enterococcus faecalis [1])	CC50 (HepG2)	MBC (Staphylococcus aureus [2])	MIC (Enterococcus faecalis [3])	MBC (Enterococcus faecalis [4])	MBC (Staphylococcus aureus [5])	MBC (Enterococcus faecalis [6]; CKU-17, 48 h)	CC50 (HeLa)	Activity (Escherichia coli)	CC50 (OVCAR-3)	MIC (Enterococcus faecium [7])	MIC (Staphylococcus aureus [8])	MBC (Enterococcus faecium [9]; F935, 48 h)	MIC (Staphylococcus aureus [10])	Ratio (Staphylococcus aureus [11])	Ratio (Enterococcus faecalis [12])	Ratio (Enterococcus faecium [13])	MBC (Enterococcus faecalis [6])	MBC (Enterococcus faecium [9])
CC(C)=CC[C@H](OC(=O)/C=C/c1ccc2c(c1)OCO2)C1=CC(=O)c2c(O)ccc(O)c2C1=O	inactive	50 µg/mL (≈ 108 µM)	2.1 µg/mL (≈ 4.54 µM)	50 µg/mL (≈ 108 µM)	100 µg/mL (≈ 216 µM)	> 100 µg/mL	100 µg/mL (≈ 216 µM)	50 µg/mL (≈ 108 µM)	1.5 µg/mL (≈ 3.24 µM)	inactive	1 µg/mL (≈ 2.16 µM)	50 µg/mL (≈ 108 µM)	50 µg/mL (≈ 108 µM)	50 µg/mL (≈ 108 µM)	50 µg/mL (≈ 108 µM)					
CC(C)=CC[C@H](OC(=O)C(C)C)C1=CC(=O)c2c(O)ccc(O)c2C1=O [ISOBUTYLALKANNIN]	inactive	3.13 µg/mL (≈ 8.73 µM)	4 µg/mL (≈ 11.2 µM)	3.13 µg/mL (≈ 8.73 µM)	3.13 µg/mL (≈ 8.73 µM)	3.13 µg/mL (≈ 8.73 µM)	1.56 µg/mL (≈ 4.35 µM)	6.25 µg/mL (≈ 17.4 µM)	5.4 µg/mL (≈ 15.1 µM)	inactive	2 µg/mL (≈ 5.58 µM)	3.13 µg/mL (≈ 8.73 µM)	1.56 µg/mL (≈ 4.35 µM)	3.13 µg/mL (≈ 8.73 µM)	1.56 µg/mL (≈ 4.35 µM)	<=2	<=2	<=2		
CC(=O)O[C@H](CC=C(C)C)C1=CC(=O)c2c(O)ccc(O)c2C1=O [ACETYLSHIKONIN]	inactive	6.25 µg/mL (≈ 18.9 µM)		1.56 µg/mL (≈ 4.72 µM)	3.13 µg/mL (≈ 9.48 µM)	3.13 µg/mL (≈ 9.48 µM)	1.56 µg/mL (≈ 4.72 µM)	6.25 µg/mL (≈ 18.9 µM)		inactive		6.25 µg/mL (≈ 18.9 µM)	1.56 µg/mL (≈ 4.72 µM)	6.25 µg/mL (≈ 18.9 µM)	1.56 µg/mL (≈ 4.72 µM)	<=2	<=2	<=2		
CC(C)=CC[C@H](OC(=O)C=C(C)C)C1=CC(=O)c2c(O)ccc(O)c2C1=O	inactive	3.13 µg/mL (≈ 8.45 µM)	2.6 µg/mL (≈ 7.02 µM)	3.13 µg/mL (≈ 8.45 µM)	3.13 µg/mL (≈ 8.45 µM)	3.13 µg/mL (≈ 8.45 µM)	1.56 µg/mL (≈ 4.21 µM)	3.13 µg/mL (≈ 8.45 µM)	1.8 µg/mL (≈ 4.86 µM)	inactive	1.6 µg/mL (≈ 4.32 µM)	3.13 µg/mL (≈ 8.45 µM)	1.56 µg/mL (≈ 4.21 µM)	3.13 µg/mL (≈ 8.45 µM)	1.56 µg/mL (≈ 4.21 µM)	<=2	<=2	<=2		
CC(C)=CC[C@H](OC(=O)/C=C/c1ccccc1)C1=CC(=O)c2c(O)ccc(O)c2C1=O [CINNAMOYL ALKANNIN]	inactive	25 µg/mL (≈ 59.7 µM)	3.8 µg/mL (≈ 9.08 µM)	> 100 µg/mL	100 µg/mL (≈ 239 µM)	> 100 µg/mL	100 µg/mL (≈ 239 µM)	100 µg/mL (≈ 239 µM)	3.6 µg/mL (≈ 8.6 µM)	inactive	2.4 µg/mL (≈ 5.74 µM)	25 µg/mL (≈ 59.7 µM)	50 µg/mL (≈ 119 µM)	100 µg/mL (≈ 239 µM)	50 µg/mL (≈ 119 µM)					
O=C(N[C@H](CO)[C@H](O)c1ccc([N+](=O)[O-])cc1)C(Cl)Cl [CHLORAMPHENICOL]		6.25 µg/mL (≈ 19.3 µM)			6.25 µg/mL (≈ 19.3 µM)	inactive						6.25 µg/mL (≈ 19.3 µM)							inactive	inactive
Cc1onc(-c2ccccc2)c1C(=O)N[C@@H]1C(=O)N2[C@@H]1SC(C)(C)[C@@H]2C(=O)O [OXACILLIN]		> 100 µg/mL		inactive	25 µg/mL (≈ 62.3 µM)	50 µg/mL (≈ 125 µM)	0.39 µg/mL (≈ 0.971 µM)					> 100 µg/mL	0.39 µg/mL (≈ 0.971 µM)		> 100 µg/mL				inactive	inactive
CC(C)=CC[C@@H](O)C1=CC(=O)c2c(O)ccc(O)c2C1=O [SHIKONIN]	inactive	25 µg/mL (≈ 86.7 µM)		12.5 µg/mL (≈ 43.4 µM)	50 µg/mL (≈ 173 µM)	50 µg/mL (≈ 173 µM)	12.5 µg/mL (≈ 43.4 µM)	50 µg/mL (≈ 173 µM)		inactive		50 µg/mL (≈ 173 µM)	6.25 µg/mL (≈ 21.7 µM)	50 µg/mL (≈ 173 µM)	6.25 µg/mL (≈ 21.7 µM)	<=2	<=2	<=2		
CC(C)=CC[C@H](O)C1=CC(=O)c2c(O)ccc(O)c2C1=O [ALKANNIN]	inactive	25 µg/mL (≈ 86.7 µM)	1 µg/mL (≈ 3.47 µM)	12.5 µg/mL (≈ 43.4 µM)	50 µg/mL (≈ 173 µM)	50 µg/mL (≈ 173 µM)	12.5 µg/mL (≈ 43.4 µM)	50 µg/mL (≈ 173 µM)	0.8 µg/mL (≈ 2.77 µM)	inactive	0.8 µg/mL (≈ 2.77 µM)	50 µg/mL (≈ 173 µM)	6.25 µg/mL (≈ 21.7 µM)	50 µg/mL (≈ 173 µM)	6.25 µg/mL (≈ 21.7 µM)	<=2	<=2	<=2		
CN[C@H](CC(C)C)C(=O)N[C@H]1C(=O)N[C@@H](CC(N)=O)C(=O)N[C@H]2C(=O)N[C@H]3C(=O)N[C@H](C(=O)N[C@H](C(=O)O)c4cc(O)cc(O)c4-c4cc3ccc4O)[C@H](O)c3ccc(c(Cl)c3)Oc3cc2cc(c3O[C@@H]2O[C@H](CO)[C@@H](O)[C@H](O)[C@H]2O[C@H]2C[C@](C)(N)[C@H](O)[C@H](C)O2)Oc2ccc(cc2Cl)[C@H]1O [VANCOMYCIN]		> 100 µg/mL		1.56 µg/mL (≈ 1.08 µM)	3.13 µg/mL (≈ 2.16 µM)	inactive	1.56 µg/mL (≈ 1.08 µM)					> 100 µg/mL	1.56 µg/mL (≈ 1.08 µM)		1.56 µg/mL (≈ 1.08 µM)				inactive	inactive
CC[C@H](C)C(=O)O[C@@H](CC=C(C)C)C1=CC(=O)c2c(O)ccc(O)c2C1=O	inactive	1.56 µg/mL (≈ 4.19 µM)	0.6 µg/mL (≈ 1.61 µM)	1.56 µg/mL (≈ 4.19 µM)	1.56 µg/mL (≈ 4.19 µM)	3.13 µg/mL (≈ 8.4 µM)	0.78 µg/mL (≈ 2.09 µM)	3.13 µg/mL (≈ 8.4 µM)	0.8 µg/mL (≈ 2.15 µM)	inactive	0.6 µg/mL (≈ 1.61 µM)	1.56 µg/mL (≈ 4.19 µM)	0.78 µg/mL (≈ 2.09 µM)	3.13 µg/mL (≈ 8.4 µM)	1.56 µg/mL (≈ 4.19 µM)	<=2	<=2	<=2		

Source: ChEMBL document CHEMBL1150162, “Antimicrobial activities of naphthazarins from Arnebia euchroma” (2002)
